According to the EternaBench riboswitch data:

System: MS2 coat protein
Test: apparent Kd, MS2 coat protein; higher = weaker binding; RNA-MaP array; FMN 200 µM where present
Summary of the method: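 The apparent Kd comes from binding curves fitted cluster by cluster, filtered, and summarised as a median. Those curves followed SNAP-549-labelled MS2 coat protein from 0.7 or 1.5 nM, doubling to 3 µM, on Illumina sequencing-chip clusters where stalled E. coli RNA polymerase had transcribed the designs, without and then with constant ligand. The buffer was 100 mM Tris-HCl pH 7.5, 80 mM KCl, 4 mM MgCl2, BSA, DTT, yeast tRNA and Tween-20, and green signal was normalised to red-channel RNA signal and control-cluster median Fmax.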

[1] = designed as: ON switch for flavin mononucleotide, no ligand
[2] = ligand present: flavin mononucleotide, designed as: ON switch for flavin mononucleotide
[3] = designed as: OFF switch for flavin mononucleotide, no ligand
[4] = ligand present: flavin mononucleotide, designed as: OFF switch for flavin mononucleotide

Sequence | apparent Kd [1] [nM] | apparent Kd [2] [nM] | apparent Kd [3] [nM] | apparent Kd [4] [nM]
UGUUGUAAACAGAACAUGAGGAUCACCCAUGUGCUCUCGUGUAAGGAUAUACAUUCGUAUGGAAAGUAGAAGGUACUAAUUAUG | 103 | 117 |  | 
AUUUAGAGAGGAUAUAUAUUGUGAAACAUGAGGAUCACCCAUGUAAUAAUAUGGAUGUAAAUAGAAGGCUCAUUUA |  |  | 38.1 | 34.9
UAAAAGACUAGCUUUGGUAAGAUCACAUGAGGAUCACCCAUGUAGGAUAUGAGCAGAAAAUCUGCUCAGAAGGACAUGCUAGUC |  |  | 16.2 | 156
UACCACGUUUGAUUAGGCGUGACAUGAGGAUCACCCAUGUGUCAGGAUAUACAUGGGCGGGCCCAGUAGAAGGGACUUAAUAGC | 327 | 65.1 |  | 
GGGUUUGGUGUGAGGAUAUCGGGCCCGAAAGGGUUUGAGAAGGCACAUGAGGAUCACCCAUGUAAGCCGGGCCC |  |  | 22.8 | 17.2
GCGUUGAACGAGAAGGCCAAUACAUGAGGAUCACCCAUGUUUAGAUGUUUUGGAGGAUAUCGUACGUCGUCUCAUGAGCAACGC |  |  | 6.68 | 7.92
GAGUAGUAAGGAUAUGUCUCUGGUGGCUACGGUCACUAGAGGCAGAAGGUACAUGAGGAUCACCCAUGUUUUUU |  |  | 17.2 | 19.3
GACUUGUUAGGAUAUCUUACAUUUGCAUCAUAGCAACCAUUGGAGAAGGGACAUGAGGAUCACCCAUGUUUGGA |  |  | 31.6 | 31
CCGUGAGCAGGAUAUACAUGAGGAUCACCCAUGUCCGAUCCAAACAUGGGAAAAGAAGGUAGAAGGGUUUGAGG |  |  | 28.5 | 36.1
UGUCGGAGCAGAGGAUAUUACAUGAGGAUCACCCAUGUAUGAACCAAUAGCUGGAAACAGCAAUGUAAGAAGGCAGCUCCGACA |  |  | 5.11 | 8.82
AGCUAGUCAGGAUAUACGAACAUGUCAAAAGACGUGAAGGGACAUGAGGAUCACCCAUGUAGAAGGGACUAGCA |  |  | 40 | 170
CCAUCGAGUGUGAGGAUAUGCUGUUCCUUGGAGCAGCAGAAGGCACAUGAGGAUCACCCAUGUGGAUACGGUGG |  |  | 34.3 | 251
GGAGACCUCACAGGAUAUGCUGGACUUUGUCCAGCAGAAGGGUGGAAACAUGAGGAUCACCCAUGUAUGGUCUCCAAAUUUAAU | 89 | 8.74 |  | 
CACUGCAAUGUAGGAUAUCGACUGGAUAACAGUCGAGAAGGACAUGAGGAUCACCCAUGUACUAUGAGUGAAUAAUAAGCAGUG |  |  | 89 | 950
UUCAGCUCGUGAGGAUAUACAUGUGCUGGAAACAGCAUUAAAUAAUUCACAUGAGGAUCACCCAUGUAGAAGGCACGAGCUGAG |  |  | 17 | 34.4
CGCGAACAUGAGGAUCACCCAUGUGAAAAACAUAGAGGAUAUGUCGCAUGCGUGUAAAAGACAGAAGGCUAUCGCG | 76.7 | 27.9 |  | 
UUUUACGAAGGAUAUACAUUUUUUUUAUUAUUUUCAUUAUUACAUGAGGAUCACCCAUGUAGAAGGUCGAUUUU |  |  | 24.3 | 23.7
GUCGGAAACGACAAAAGUAUGGAUCCAGAAGGCAUGAAACAUGAGGAUCACCCAUGUCUAAGACAUGAGGAUAUGGAUCCAUAC | 7.11 | 3.78 |  | 
UGUCAGAGCAGAGGAUAUUACAUGAGGAUCACCCAUGUAUGAACCAAUAGCUGGAAACAGCAAUGUAAGAAGGCUGCUCCGACA |  |  | 11.9 | 130
AAGAGAAAAGCAGGAUAUCUAUUGGCUCCUUAACAUGAGGAUCACCCAUGUAGAGAAGGGCUAAGACCGACUCUUCGGAGUUGA |  |  | 7.07 | 20.6
UGGUACAUGGGAGGAUAUCAUGUAUUCACAUGAGGAUCACCCAUGUCGAUGGAGACAUCGGAGAUUGAGAAGGCCCAUGUACCU | 1270 | 46.9 |  | 
GGAGCACACCUUAACAUGAGGAUCACCCAUGUCAAAAGACAUGAGGAUAUGGAUCCGAAAAGGAUCCAGAAGGCAUGGUGCUCC | 188 | 11.9 |  | 
UUAACUCAUGUAGGAUAUGCAUGGCGAAGCUACGCAGAAGGACAUGAGGAUCACCCAUGUUCUAGCGUCUGAAUACAGAUGCAA |  |  | 53.7 | 303
AUAAUUUUAUAUAUCUUUUUUAUCAGAAGGCAUAACAUGAGGAUCACCCAUGUAUAUUAUAGUUAUGAGGAUAUGAUUUAGUUA |  |  | 10.2 | 11.4

Sequence | apparent Kd [1] [nM] | apparent Kd [2] [nM] | apparent Kd [3] [nM] | apparent Kd [4] [nM]
AGGAAGUGAGGAUAUGCAGUCGCUAGUAGACGCUAGCACUUGUAGAAGGCACAUGAGGAUCACCCAUGUUUAAA |  |  | 31.3 | 36.3
CGCUCAGAGAACGAUACGAAUAGACAUGAGGAUCACCCAUGUAGAAGGACAACGGAAUAAACGUUGUAGGAUAUACAUUUAGUG |  |  | 34.3 | 90.4
GCCACGGGAGGAUAUCGCGGAGGCUACAUGAGGAUCACCCAUGUCUGGUCUUCGUGCUCCCGAGAAGGCCCGUCAG |  |  | 14 | 32.9
ACAUGAGGAUCACCCAUGUAGAAUGAAGAAGGUAGUUACUUGAGACUCACCCAUGUACAUAGGACUAAGGAUAUUCUAAUAAUU | 14.5 | 8.5 |  | 
AAUUAAUUGUAGAAGGUACUUAAUUAUGUUAUGUAAGGAUAUACGUAAUUAUUACGUCUUGUAUGACAUGAGGAUCACCCAUGU | 12.9 | 11 |  | 
UGUUGUAUUACAGGAUAUCUAGAAUUUUUAUUUAGAGAAGGGUAUUCACAUGAGGAUCACCCAUGUAUAUACGAGGAAGUUGUG | 33.7 | 33.8 |  | 
CUGUUCAGUGUAGGAUAUGCAUAUUCCCAUUAUGCAGAAGGACAUGAGGAUCACCCAUGUAUGUUAUUAUCAUGUGUUACAUGC |  |  | 33.6 | 124
GCCGAACAUGAGGAUCACCCAUGUCCGGGUAGUCAAGGAUAUGGGAAGGCAAUGCCGUGGCCAGAAGGUGGCUAUC | 99.3 | 21.3 |  | 
CUGGUUGUCGUAGGAUAUGUAGGAUAUUCCUACAUGAGGAUCACCCAUGUUCGCAUGGAAGAAGGACAGAAGGACGAUGACCAG | 621 | 24.9 |  | 
AAUUGACACGUAGGAUAUCGAACUAUUUUAACACGAGAAGGACGUACAUGAGGAUCACCCAUGUUUAAUGGUGUAGAUAAGUUG |  |  | 70.9 | 188
AAGUAGAUCCGAGGAUAUACAAGGCGGAAACGCUACAUGAGGAUCACCCAUGUAGAAGGCGGAUCUACAGGUACUAAAGUACCA |  |  | 5.84 | 10.5
UUAAUUAUACAAGGAUAUCUAUUGUAGUUUCGACUUACAUGAGGAUCACCCAUGUUUUUAUGUUUAGAGAAGGUGUAUUUUCAG | 104 | 77.3 |  | 
AGUACUCAAAGAGUACGCAUACGCACAUGAGGAUCACCCAUGUAGGAUAUGCUACUCAAAGAGUAGUAGAAGGACAUAUACCUC |  |  | 4.31 | 4.46
AGGAAGUGAGGAUAUGCAGUGGCUAGUAGACGCUAGCACUUGUAGAAGGCACAUGAGGAUCACCCAUGUUUAAA |  |  | 31.9 | 36.9
GAUUCACAUGAGGAUCACCCAUGUGAGGAUAUCUAGGUGCGGAGGCUAAGGCCUCCAGAGAGAAGGCACAUGGC |  |  | 27.3 | 41.3
CGCUGGACUGAGAAGGCCAUGUGGGACGCGAACAGUGAUGUUAGGGCAUGGAGGAUAUCAGACAUGAGGAUCACCCAUGUAACC | 392 | 38 |  | 
GUUGGGUGUCAUGUCGCACAUGAGGAUCACCCAUGUAGGAGGUAGGAUAUCCACGAGAAACGAGAGGAGAAGGGCCAUUAGCGU |  |  | 19.2 | 23
GGGUACAUCGGAGGAUAUCAUGUAUAGACAUGAGGAUCACCCAUGUCGUACGAGAGUACGGAGAUUGAGAAGGCCGAUGUACCG | 20.7 | 17.3 |  | 
UUGGACGUCGUAGGAUAUGUAGGAUAUUCCUACAUGAGGAUCACCCAUGUUGACAUGGAAGAAUGACAGAAGGACGAUGUCCAU | 712 | 11.8 |  | 
GAAAGGUCAGGAUAUACGUUAUGCUAGUGCUCGUACUAUAAGUAGAAGGGACAUGAGGAUCACCCAUGUGAUAA |  |  | 54.8 | 79.4
UUAUGGCUAGGAUAUGCACGUGCAUGUUCAAGUCAAAGAAGACAUGAGGAUCACCCAUGUAGAAGGAGCGGUAC |  |  | 37.8 | 24.2
AACUCGUCAGGAUAUGCGCGCAGUUACUACGCUUCGCAAUUGCAGAAGGGACAUGAGGAUCACCCAUGUAGAUC |  |  | 34.6 | 57.3
CCGGAAGUAGAGGAUAUAGGAGUCGAUAGACUCCUAGAAGGCUAUACAUGAGGAUCACCCAUGUGUCCUACCGG |  |  | 19.6 | 31
GAAAACAGAGGAUAUACAAAAUUGACACGAAAGGUGCAAAAACAUGAGGAUCACCCAUGUAGAAGGCUGAAGAA |  |  | 24.8 | 22
